Here are results for 16 compounds from ChEMBL document CHEMBL1155459, “On-bead screening of a combinatorial fumaric acid derived peptide library yields antiplasmodial cysteine protease inhibitors with unusual peptide sequences” (J Med Chem, 2009).

A short description of experiment [1]: Inhibition of Plasmodium falciparum falcipain-2 after 12 hrs by fluorescence spectroscopy-based on-bead assay. Further details: concentration or dose not given beside the values. The conditions noted are these: concentration not given here. In short, it runs like this:
(§1)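 Library members on resin (PEGA, theoretical loading 0.40 mmol/g; added as DMSO suspension, 0.64 mM final inhibitor) preincubated with enzyme 12 h, then Cbz-Phe-Arg-AMC 40 μM added; AMC release followed by fluorescence (ex 380/em 460 nm). Kinetics compared with inhibitor-free amino-PEGA resin.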

Experiment [2] addresses Rhodesain (Trypanosoma brucei rhodesiense) (UniProt Q95PM0). Description: Inhibition of Trypanosoma brucei rhodesiense rhodesain after 12 hrs by fluorescence spectroscopy-based on-bead assay. Further details: concentration or dose not given beside the values. The conditions noted are these: concentration not given here. In short, it runs like this: as §1

Peptide text beside a SMILES is read from it.

Rhodesain (Trypanosoma brucei rhodesiense), sequence (Q95PM0 1-450): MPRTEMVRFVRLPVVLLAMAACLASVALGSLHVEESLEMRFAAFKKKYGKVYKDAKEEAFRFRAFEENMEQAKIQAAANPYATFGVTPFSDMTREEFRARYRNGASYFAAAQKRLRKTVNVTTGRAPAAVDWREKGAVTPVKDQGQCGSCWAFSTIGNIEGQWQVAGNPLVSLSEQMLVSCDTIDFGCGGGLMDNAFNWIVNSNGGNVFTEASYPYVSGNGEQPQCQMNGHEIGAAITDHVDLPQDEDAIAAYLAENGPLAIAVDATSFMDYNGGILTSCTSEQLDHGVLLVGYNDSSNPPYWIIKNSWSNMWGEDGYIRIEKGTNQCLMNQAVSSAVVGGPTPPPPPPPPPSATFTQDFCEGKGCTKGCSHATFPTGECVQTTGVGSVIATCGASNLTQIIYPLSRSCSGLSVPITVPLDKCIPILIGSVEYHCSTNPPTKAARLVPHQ

With `CC(C)C[C@H](NC(=O)[C@H](CC(N)=O)NC(=O)/C=C/C(=O)N[C@@H](C)C(=O)NCC(=O)N[C@@H](Cc1ccccc1)C(=O)O)C(=O)N[C@H](C(=O)N[C@H](C(N)=O)C(C)C)C(C)C` (HELM PEPTIDE1{[C[C@H](NC(=O)/C=C/C(=O)[*:2])C(=O)NCC(=O)N[C@@H](Cc1ccccc1)C(=O)O].N.L.V.V.[am]}$$$$V2.0), the inhibition (as a rule, the relative decrease from the control value, in per cent) in experiment [1] amounted to 43%; in experiment [2], 50%.

For the compound `CC(C)[C@H](NC(=O)[C@H](C)NC(=O)[C@@H](NC(=O)[C@H](CC(N)=O)NC(=O)/C=C/C(=O)N[C@@H](C)C(=O)NCC(=O)N[C@@H](Cc1ccccc1)C(=O)O)C1CCCCC1)C(N)=O` (HELM PEPTIDE1{[C[C@H](NC(=O)/C=C/C(=O)[*:2])C(=O)NCC(=O)N[C@@H](Cc1ccccc1)C(=O)O].N.[O=C([C@@H](N[*:1])C1CCCCC1)[*:2]].A.V.[am]}$$$$V2.0), the inhibition in experiment [1] was determined as 45%; in experiment [2], 36%.

In the case of `CC(C)C[C@H](NC(=O)[C@@H](NC(=O)[C@H](CC(N)=O)NC(=O)/C=C/C(=O)N[C@@H](C)C(=O)NCC(=O)N[C@@H](Cc1ccccc1)C(=O)O)C1CCCCC1)C(=O)N[C@H](C(N)=O)C(C)C` (HELM PEPTIDE1{[C[C@H](NC(=O)/C=C/C(=O)[*:2])C(=O)NCC(=O)N[C@@H](Cc1ccccc1)C(=O)O].N.[O=C([C@@H](N[*:1])C1CCCCC1)[*:2]].L.V.[am]}$$$$V2.0), the inhibition in experiment [1] came to 40%; in experiment [2], 66%.

For the compound `CC(C)[C@H](NC(=O)[C@@H](NC(=O)[C@@H](NC(=O)[C@H](CC(N)=O)NC(=O)/C=C/C(=O)N[C@@H](C)C(=O)NCC(=O)N[C@@H](Cc1ccccc1)C(=O)O)C1CCCCC1)C(C)C)C(N)=O` (HELM PEPTIDE1{[C[C@H](NC(=O)/C=C/C(=O)[*:2])C(=O)NCC(=O)N[C@@H](Cc1ccccc1)C(=O)O].N.[O=C([C@@H](N[*:1])C1CCCCC1)[*:2]].V.V.[am]}$$$$V2.0), the inhibition turned out to be 62% in experiment [1] and 50% in experiment [2].

Take `CC(C)[C@H](NC(=O)[C@H](C)NC(=O)[C@@H](NC(=O)[C@H](CC(N)=O)NC(=O)/C=C/C(=O)N[C@@H](C)C(=O)NCC(=O)N[C@@H](Cc1ccccc1)C(=O)O)c1ccccc1)C(N)=O` (HELM PEPTIDE1{[C[C@H](NC(=O)/C=C/C(=O)[*:2])C(=O)NCC(=O)N[C@@H](Cc1ccccc1)C(=O)O].N.[Phg].A.V.[am]}$$$$V2.0): the inhibition in experiment [1] was found to be 35%; in experiment [2] it was 44%.

Turning to `CC(C)C[C@H](NC(=O)[C@@H](NC(=O)[C@H](CC(N)=O)NC(=O)/C=C/C(=O)N[C@@H](C)C(=O)NCC(=O)N[C@@H](Cc1ccccc1)C(=O)O)c1ccccc1)C(=O)N[C@H](C(N)=O)C(C)C` (HELM PEPTIDE1{[C[C@H](NC(=O)/C=C/C(=O)[*:2])C(=O)NCC(=O)N[C@@H](Cc1ccccc1)C(=O)O].N.[Phg].L.V.[am]}$$$$V2.0), the inhibition in experiment [1] and in experiment [2] was 55% each time.

Regarding `CC(C)[C@H](NC(=O)[C@@H](NC(=O)[C@@H](NC(=O)[C@H](CC(N)=O)NC(=O)/C=C/C(=O)N[C@@H](C)C(=O)NCC(=O)N[C@@H](Cc1ccccc1)C(=O)O)c1ccccc1)C(C)C)C(N)=O` (HELM PEPTIDE1{[C[C@H](NC(=O)/C=C/C(=O)[*:2])C(=O)NCC(=O)N[C@@H](Cc1ccccc1)C(=O)O].N.[Phg].V.V.[am]}$$$$V2.0), the values for the inhibition in experiment [1] and in experiment [2] were 51% and 37%, respectively.

`CC(C)[C@H](NC(=O)[C@H](C)NC(=O)[C@H](Cc1ccccc1)NC(=O)[C@H](CCC(N)=O)NC(=O)/C=C/C(=O)N[C@@H](C)C(=O)NCC(=O)N[C@@H](Cc1ccccc1)C(=O)O)C(N)=O` (HELM PEPTIDE1{[C[C@H](NC(=O)/C=C/C(=O)[*:2])C(=O)NCC(=O)N[C@@H](Cc1ccccc1)C(=O)O].Q.F.A.V.[am]}$$$$V2.0): the inhibition in experiment [1] is 25%; in experiment [2] it was 30%.

On to `CC(C)C[C@H](NC(=O)[C@H](Cc1ccccc1)NC(=O)[C@H](CCC(N)=O)NC(=O)/C=C/C(=O)N[C@@H](C)C(=O)NCC(=O)N[C@@H](Cc1ccccc1)C(=O)O)C(=O)N[C@H](C(N)=O)C(C)C` (HELM PEPTIDE1{[C[C@H](NC(=O)/C=C/C(=O)[*:2])C(=O)NCC(=O)N[C@@H](Cc1ccccc1)C(=O)O].Q.F.L.V.[am]}$$$$V2.0), for which the inhibition worked out at 49% in experiment [1] and 60% in experiment [2].

Turning to `CC(C)[C@H](NC(=O)[C@@H](NC(=O)[C@H](Cc1ccccc1)NC(=O)[C@H](CCC(N)=O)NC(=O)/C=C/C(=O)N[C@@H](C)C(=O)NCC(=O)N[C@@H](Cc1ccccc1)C(=O)O)C(C)C)C(N)=O` (HELM PEPTIDE1{[C[C@H](NC(=O)/C=C/C(=O)[*:2])C(=O)NCC(=O)N[C@@H](Cc1ccccc1)C(=O)O].Q.F.V.V.[am]}$$$$V2.0), the results for the inhibition in experiment [1] and in experiment [2] were 58% and 45%, respectively.

As for `CC[C@H](C)[C@H](NC(=O)[C@H](CCC(N)=O)NC(=O)/C=C/C(=O)N[C@@H](C)C(=O)NCC(=O)N[C@@H](Cc1ccccc1)C(=O)O)C(=O)N[C@@H](C)C(=O)N[C@H](C(N)=O)C(C)C` (HELM PEPTIDE1{[C[C@H](NC(=O)/C=C/C(=O)[*:2])C(=O)NCC(=O)N[C@@H](Cc1ccccc1)C(=O)O].Q.I.A.V.[am]}$$$$V2.0), the inhibition in experiment [1] was found to be 43%; in experiment [2] it was 29%.

In the case of `CC[C@H](C)[C@H](NC(=O)[C@H](CCC(N)=O)NC(=O)/C=C/C(=O)N[C@@H](C)C(=O)NCC(=O)N[C@@H](Cc1ccccc1)C(=O)O)C(=O)N[C@@H](CC(C)C)C(=O)N[C@H](C(N)=O)C(C)C` (HELM PEPTIDE1{[C[C@H](NC(=O)/C=C/C(=O)[*:2])C(=O)NCC(=O)N[C@@H](Cc1ccccc1)C(=O)O].Q.I.L.V.[am]}$$$$V2.0), the inhibition in experiment [1] was 46%; in experiment [2], 47%.

As for `CC[C@H](C)[C@H](NC(=O)[C@H](CCC(N)=O)NC(=O)/C=C/C(=O)N[C@@H](C)C(=O)NCC(=O)N[C@@H](Cc1ccccc1)C(=O)O)C(=O)N[C@H](C(=O)N[C@H](C(N)=O)C(C)C)C(C)C` (HELM PEPTIDE1{[C[C@H](NC(=O)/C=C/C(=O)[*:2])C(=O)NCC(=O)N[C@@H](Cc1ccccc1)C(=O)O].Q.I.V.V.[am]}$$$$V2.0), the inhibition was found to be 54% in experiment [1] and 38% in experiment [2].

Take `CC(C)C[C@H](NC(=O)[C@H](CCC(N)=O)NC(=O)/C=C/C(=O)N[C@@H](C)C(=O)NCC(=O)N[C@@H](Cc1ccccc1)C(=O)O)C(=O)N[C@@H](C)C(=O)N[C@H](C(N)=O)C(C)C` (HELM PEPTIDE1{[C[C@H](NC(=O)/C=C/C(=O)[*:2])C(=O)NCC(=O)N[C@@H](Cc1ccccc1)C(=O)O].Q.L.A.V.[am]}$$$$V2.0): the inhibition worked out at 54% in experiment [1] and 7% in experiment [2].

As for `CC(C)C[C@H](NC(=O)[C@H](CCC(N)=O)NC(=O)/C=C/C(=O)N[C@@H](C)C(=O)NCC(=O)N[C@@H](Cc1ccccc1)C(=O)O)C(=O)N[C@@H](CC(C)C)C(=O)N[C@H](C(N)=O)C(C)C` (HELM PEPTIDE1{[C[C@H](NC(=O)/C=C/C(=O)[*:2])C(=O)NCC(=O)N[C@@H](Cc1ccccc1)C(=O)O].Q.L.L.V.[am]}$$$$V2.0), the values for the inhibition in experiment [1] and in experiment [2] were 55% and 56%, respectively.

As to `CC(C)[C@H](NC(=O)[C@H](C)NC(=O)[C@@H](NC(=O)[C@H](CCC(N)=O)NC(=O)/C=C/C(=O)N[C@@H](C)C(=O)NCC(=O)N[C@@H](Cc1ccccc1)C(=O)O)C1CCCCC1)C(N)=O` (HELM PEPTIDE1{[C[C@H](NC(=O)/C=C/C(=O)[*:2])C(=O)NCC(=O)N[C@@H](Cc1ccccc1)C(=O)O].Q.[O=C([C@@H](N[*:1])C1CCCCC1)[*:2]].A.V.[am]}$$$$V2.0), the results for the inhibition in experiment [1] and in experiment [2] were 55% and 39%, respectively.
